Reference: ChEMBL document CHEMBL4190346, “Structure-based design, synthesis, and biological evaluation of withaferin A-analogues as potent apoptotic inducers” (Eur J Med Chem, 2017)
Active and inactive are the calls of the source. The rule behind the calls is not given here.

Legend:
HeLa [1] = assay: Cytotoxicity against human HeLa cells assessed as reduction in cell viability using compound addition to cell culture cells in lag phase of growth and incubated for 48 hrs by MTT assay; assay type: functional, cell-based; conditions: Homo sapiens, HeLa, 48 h; read-out: IC50
HeLa [2] = assay: Cytotoxicity against human HeLa cells assessed as reduction in cell viability using compound addition to cell culture cells in log phase of growth and incubated for 48 hrs by MTT assay; assay type: functional, cell-based; conditions: Homo sapiens, HeLa, 48 h; read-out: IC50
A549 [3] = assay: Cytotoxicity against human A549 cells assessed as reduction in cell viability using compound addition to cell culture cells in lag phase of growth and incubated for 48 hrs by MTT assay; assay type: functional, cell-based; conditions: Homo sapiens, A549, 48 h; read-out: IC50
A549 [4] = assay: Cytotoxicity against human A549 cells assessed as reduction in cell viability using compound addition to cell culture cells in log phase of growth and incubated for 48 hrs by MTT assay; assay type: functional, cell-based; conditions: Homo sapiens, A549, 48 h; read-out: IC50
MCF7 [5] = assay: Cytotoxicity against human MCF7 cells assessed as reduction in cell viability using compound addition to cell culture cells in lag phase of growth and incubated for 48 hrs by MTT assay; assay type: functional, cell-based; conditions: Homo sapiens, MCF7, 48 h; read-out: IC50
MCF7 [6] = assay: Cytotoxicity against human MCF7 cells assessed as reduction in cell viability using compound addition to cell culture cells in log phase of growth and incubated for 48 hrs by MTT assay; assay type: functional, cell-based; conditions: Homo sapiens, MCF7, 48 h; read-out: IC50
Vero [7] = assay: Cytotoxicity against African green monkey Vero cells assessed as reduction in cell viability using compound addition to cell culture cells in lag phase of growth and incubated for 48 hrs by MTT assay; assay type: cell-based, Chlorocebus sabaeus; conditions: Chlorocebus sabaeus, Vero, 48 h; read-out: IC50
Vero [8] = assay: Cytotoxicity against African green monkey Vero cells assessed as reduction in cell viability using compound addition to cell culture cells in log phase of growth and incubated for 48 hrs by MTT assay; assay type: cell-based, Chlorocebus sabaeus; conditions: Chlorocebus sabaeus, Vero, 48 h; read-out: IC50
MCF7 [9] = assay: Ratio of IC50 for cytotoxicity against human MCF7 cells using compound addition to cell culture cells in lag phase of growth and incubated for 48 hrs by MTT assay to IC50 for cytotoxicity against human MCF7 cells using compound addition to cell culture cells in log phase of growth and incubated for 48 hrs by MTT assay; assay type: functional
HeLa [10] = assay: Induction of apoptosis in human HeLa cells assessed increase in DNA fragmentation at 16 uM incubated for 12 hrs by ethidium bromide staining based agarose gel electrophoresis; assay type: functional, cell-based
In short: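 HeLa cells were incubated with the compounds at varying concentrations for 12 or 24 h. Controls were DMSO (solvent) and staurosporine 2 µM (positive). Adherent and floating cells were pooled, centrifuged at 500 g and washed twice in cold PBS. Genomic DNA was extracted with a kit, run on 1.8% agarose, stained with ethidium bromide and viewed under UV.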

HeLa [11] = assay: Induction of apoptosis in human HeLa cells assessed as increase in caspase-3 activity by measuring pNA release level at 8 uM incubated for 4 hrs using c-DEVD-pNA substrate by colorimetric assay; assay type: functional
In short: (§1)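 HeLa cells in DMEM with 10% FBS were exposed for 4 h (fixed 24 or 32 level for 8 h). Staurosporine for 4 h served as the positive control. Cells were lysed at 4 °C for 10 min and centrifuged, and supernatant protein was measured by Bradford. Caspase-3 activity was read colorimetrically as nmol pNA/min/mL, with treated/untreated OD ratios. Values are means ± SD of three independent experiments in triplicate.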

HeLa [12] = assay: Induction of apoptosis in human HeLa cells assessed as increase in caspase-3 activity by measuring pNA release level at 12 uM incubated for 4 hrs using c-DEVD-pNA substrate by colorimetric assay; assay type: functional; in short: as §1
HeLa [13] = assay: Induction of apoptosis in human HeLa cells assessed as increase in caspase-3 activity by measuring pNA release level at 16 uM incubated for 4 hrs using c-DEVD-pNA substrate by colorimetric assay; assay type: functional; in short: as §1
HeLa [14] = assay: Induction of apoptosis in human HeLa cells assessed as increase in caspase-3 activity by measuring pNA release level at 24 uM incubated for 4 hrs using c-DEVD-pNA substrate by colorimetric assay; assay type: functional; in short: as §1
HeLa [15] = assay: Induction of apoptosis in human HeLa cells assessed as increase in caspase-3 activity by measuring pNA release level at 32 uM incubated for 4 hrs using c-DEVD-pNA substrate by colorimetric assay; assay type: functional; in short: as §1
HeLa [16] = assay: Induction of apoptosis in human HeLa cells assessed as […] by measuring pNA release level at 32 uM incubated for 8 hrs using c-DEVD-pNA substrate by colorimetric assay; assay type: functional, cell-based; in short: as §1
HeLa [17] = assay: Induction of apoptosis in human HeLa cells assessed increase in apoptotic nuclei formation at 8 uM incubated for 12 hrs by Hoechst 33342 staining based fluorescence microscopy; assay type: functional
HeLa [18] = assay: Induction of cell cycle arrest in human HeLa cells assessed increase in subG1 phase accumulation at 24 uM incubated for 12 hrs by 33342 propidium iodide based flow cytometry relative to untreated control; assay type: functional
HeLa [19] = assay: Induction of apoptosis in human HeLa cells at 10 uM incubated for 4 hrs by annexin V and propidium iodide staining based flow cytometry; assay type: functional, cell-based
HeLa [20] = assay: Induction of apoptosis in human HeLa cells at 12 uM incubated for 4 hrs by annexin V and propidium iodide staining based flow cytometry; assay type: functional, cell-based
HeLa [21] = assay: Induction of cell cycle arrest in human HeLa cells assessed increase in hypoploid phase accumulation at 24 uM incubated for 12 hrs by […] propidium iodide based flow cytometry relative to untreated control; assay type: functional
HeLa [22] = assay: Induction of apoptosis in human HeLa cells assessed increase in phosphatidylserine externalization at 2 uM incubated for 4 hrs by annexin V and propidium iodide staining based flow cytometry; assay type: functional, cell-based
HeLa [23] = assay: Induction of apoptosis in human HeLa cells assessed as increase in caspase-3 activity by measuring pNA release level at 24 uM incubated for 8 hrs using c-DEVD-pNA substrate by colorimetric assay; assay type: functional; in short: as §1
MCF7 [24] = assay: Ratio of IC50 for cytotoxicity against human MCF7 cells incubated for 48 hrs to IC50 for cytotoxicity against human MCF7 cells incubated for 72 hrs; assay type: functional
MCF7 (Homo sapiens) [25] = assay: Ratio of IC50 for cytotoxicity against human MCF7 cells incubated for 48 hrs to IC50 for cytotoxicity against human MCF7 cells incubated for 72 hrs
MCF7 (Homo sapiens) [26] = assay: as above; remark: listed apart in the source

SMILES	IC50 (HeLa [1]) [nM]	IC50 (HeLa [2]) [nM]	IC50 (A549 [3]) [nM]	IC50 (A549 [4]) [nM]	IC50 (MCF7 [5]) [nM]	IC50 (MCF7 [6]) [nM]	IC50 (Vero [7]) [nM]	IC50 (Vero [8]) [nM]	Ratio IC50 (MCF7 [9])	Activity (HeLa [10])	Activity (HeLa [11]) [nmol/min/mL]	Activity (HeLa [12]) [nmol/min/mL]	Activity (HeLa [13]) [nmol/min/mL]	Activity (HeLa [14]) [nmol/min/mL]	Activity (HeLa [15]) [nmol/min/mL]	Activity (HeLa [16])	fold change (FC) (HeLa [18])	further results
CCCC(=O)OCC1=C(C)C[C@H]([C@@H](C)[C@H]2CC[C@H]3[C@@H]4C[C@H]5O[C@]56C(=O)C=CC(=O)[C@]6(C)[C@H]4CC[C@]23C)OC1=O	8300	7900	6700	4300	11500	2800	3800	2100	>3	–	–	–	–	–	–	–	–	–
CC(=O)OCC1=C(C)C[C@H]([C@@H](C)[C@H]2CC[C@H]3[C@@H]4C[C@H]5O[C@]56[C@@H](OC(C)=O)C=CC(=O)[C@]6(C)[C@H]4CC[C@]23C)OC1=O	–	–	–	–	–	–	–	–	–	Active	0.33	0.42	0.5	1.06	0.68	–	–	–
CC1=C(COC(=O)c2ccoc2)C(=O)O[C@@H]([C@@H](C)[C@H]2CC[C@H]3[C@@H]4C[C@H]5O[C@]56[C@@H](O)C=CC(=O)[C@]6(C)[C@H]4CC[C@]23C)C1	2500	1100	2300	3300	3000	1000	2800	700	>3	–	0.44	0.68	0.62	1.01	1.63	Active	–	–
CC1=C(COC(=O)C(C)(C)C)C(=O)O[C@@H]([C@@H](C)[C@H]2CC[C@H]3[C@@H]4C[C@H]5O[C@]56[C@@H](OC(=O)C(C)(C)C)C=CC(=O)[C@]6(C)[C@H]4CC[C@]23C)C1	900	2400	4100	4600	600	1200	400	500	–	Active	0.26	0.25	0.28	0.54	0.63	Active	4 - 6	Activity (HeLa [17]): 15%; Activity (HeLa [19]): Active
CC1=C(COC(=O)C(C)(C)C)C(=O)O[C@@H]([C@@H](C)[C@H]2CC[C@H]3[C@@H]4C[C@H]5O[C@]56[C@@H](O)C=CC(=O)[C@]6(C)[C@H]4CC[C@]23C)C1	800	1700	1800	2100	300	400	400	500	–	Active	0.26	0.61	0.78	1.04	0.93	Active	4 - 6	Activity (HeLa [17]): 28%; Activity (HeLa [20]): Active
CC1=C(CO)C(=O)O[C@@H]([C@@H](C)[C@H]2CC[C@H]3[C@@H]4C[C@H]5O[C@]56[C@@H](O)C=CC(=O)[C@]6(C)[C@H]4CC[C@]23C)C1 [WITHAFERIN A]	–	6300	–	10100	–	1300	–	6600	2.8	–	0.35	0.41	0.47	0.55	1.12	–	4 - 6	Activity (HeLa [21]): 11.3%; Activity (HeLa [22]): Active; Activity (HeLa [23]): 0.6 to 1.9 nmol/min/mL
CCC(=O)OCC1=C(C)C[C@H]([C@@H](C)[C@H]2CC[C@H]3[C@@H]4C[C@H]5O[C@]56[C@@H](O)C=CC(=O)[C@]6(C)[C@H]4CC[C@]23C)OC1=O	1600	1100	1600	2100	2300	1200	900	1000	–	–	0.52	0.52	1.02	1.9	1.67	Active	–	Ratio IC50 (MCF7 [24]): >3; Ratio IC50 (MCF7 (Homo sapiens) [25]): >3; Ratio IC50 (MCF7 (Homo sapiens) [26]): >3
CCCC(=O)OCC1=C(C)C[C@H]([C@@H](C)[C@H]2CC[C@H]3[C@@H]4C[C@H]5O[C@]56[C@@H](OC(=O)CCC)C=CC(=O)[C@]6(C)[C@H]4CC[C@]23C)OC1=O	1900	1600	2800	1900	1000	1000	1600	700	–	–	0.15	0.61	0.93	0.88	1.7	Active	–	–
